Test results taken from ChEMBL document CHEMBL1764990, “Caffeic acid phenethyl ester inhibits PDGF-induced proliferation of vascular smooth muscle cells via activation of p38 MAPK, HIF-1α, and heme oxygenase-1” (J Nat Prod, 2011).
Active and inactive are the calls of the source. The calls are words filed in the database; no cut-off is given here.

Columns and labels:
[1] = test system: VSMC; assay: Inhibition of PDGF-stimulated rat VSMC proliferation after 24 hrs; type: functional
Summary of the method: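 Quiescent rat aortic VSMCs treated with compound (1–10 μM) or vehicle, then stimulated with PDGF (20 ng/mL) for 24 h. Cells were counted; the increase in cell number in vehicle-treated cells was set to 100%.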

[2] = test system: VSMC; assay: Inhibition of PDGF-induced DNA synthesis in rat VSMC assessed as [3H]thymidine incorporation into DNA at 5 uM treated for 30 mins before 24 hrs of PDGF challenge; type: functional
Summary of the method: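 Quiescent rat aortic VSMCs (starved 48 h) pretreated 30 min with 5 μM compound, then stimulated with PDGF-BB (20 ng/mL). Methyl-3H-thymidine (2 μCi/mL) pulse for the last 6 h of 24 h. TCA-insoluble radioactivity measured after NaOH solubilisation.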

[3] = Cytotoxicity against rat VSMC assessed as cell viability at >25 uM after 48 hrs by trypan blue exclusion assay; type: cell-based; details: VSMC (vascular smooth muscle cells), read-out: Activity
Summary of the method: (§1)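 Cultured rat aortic VSMCs exposed to compound for 48 h. Viability by trypan blue exclusion, with cell morphology and detachment also noted.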

[4] = Cytotoxicity against rat VSMC assessed as morphological changes at >25 uM after 48 hrs by trypan blue exclusion assay; summary of the method: as §1
[5] = Cytotoxicity against rat VSMC assessed as detachment of the cells at >25 uM after 48 hrs by trypan blue exclusion assay; type: cell-based; summary of the method: as §1
[6] = Cell cycle arrest in PDGF-induced rat VSMC assessed as accumulation at G0/G1 phase at 5 uM treated for 30 mins followed by induced with PDGF for 28 hrs by propidium iodide staining by flow cytometry; type: functional, cell-based
Summary of the method: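 Quiescent rat aortic VSMCs pretreated 30 min with 5 μM compound, then stimulated with PDGF (20 ng/mL) for 28 h. Nuclei stained with propidium iodide; cell-cycle distribution by flow cytometry. n = 3.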

[7] = test system: VSMC; assay: Induction of cell cycle arrest in rat VSMC at G1 phase assessed as inhibition of retinoblastoma protein phosphorylation treated for 30 mins before 12 hrs of PDGF challenge by Western blot analysis; type: functional, cell-based
[8] = test system: VSMC; assay: Inhibition of rat VSMC proliferation at 5 uM; type: functional
[9] = species on record: Rattus norvegicus; assay: Inhibition of TNFalpha-induced NF-kappaB binding activity in rat VSMC at 5 uM pretreated for 30 mins before 45 mins of TNFalpha stimulation by gel shift assay
Summary of the method: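 Rat aortic VSMCs in six-well plates preincubated 30 min with vehicle or compound, then treated with TNF-α (10 ng/mL). NF-κB DNA binding in nuclear extracts measured by electrophoretic mobility shift assay.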

[10] = species on record: Rattus norvegicus; assay: Inhibition of NF-kappaB activation in rat VSMC at 5 uM
[11] = test system: VSMC; assay: Inhibition of p38 phosphorylation in PDGF-stimulated rat VSMC at 5 uM treated for 30 mins before 10 mins of cell stimulation by Western blot analysis; type: cell-based
Summary of the method: (§2)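 Quiescent rat aortic VSMCs (serum-free DMEM 24 h) pretreated 30 min with vehicle or 5 μM compound, then stimulated with PDGF (20 ng/mL) for 10 min. Total lysates analysed by Western blot for phospho-AKT, ERK, JNK, STAT3 and p38, with tubulin or actin.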

[12] = biological target: Mitogen-activated protein kinase 1 and 3 (ERK2 and ERK1) (Rattus norvegicus) (UniProt P63086+P21708); assay: Inhibition of ERK1/2 phosphorylation in PDGF-stimulated rat VSMC at 5 uM treated for 30 mins before 10 mins of cell stimulation by Western blot analysis; summary of the method: as §2
[13] = biological target: Mitogen-activated protein kinase 8 (Rattus norvegicus) (UniProt P49185); assay: Inhibition of JNK1/2 phosphorylation in PDGF-stimulated rat VSMC at 5 uM treated for 30 mins before 10 mins of cell stimulation by Western blot analysis; type: cell-based; summary of the method: as §2
[14] = test system: VSMC; assay: Inhibition of AKT phosphorylation in PDGF-stimulated rat VSMC at 5 uM treated for 30 mins before 10 mins of cell stimulation by Western blot analysis; type: cell-based; summary of the method: as §2
[15] = biological target: Signal transducer and activator of transcription 3 (Rattus norvegicus) (UniProt P52631); assay: Inhibition of STAT3 phosphorylation in PDGF-stimulated rat VSMC at 5 uM treated for 30 mins before 10 mins of cell stimulation by Western blot analysis; summary of the method: as §2
[16] = test system: VSMC; assay: Inhibition of tubulin phosphorylation in PDGF-stimulated rat VSMC at 5 uM treated for 30 mins before 10 mins of cell stimulation by Western blot analysis; type: cell-based
[17] = species on record: Rattus norvegicus; assay: Effect on p38 MAPK activation in PDGF-stimulated rat VSMC assessed as phosphorylation at 5 uM treated for 30 mins followed by stimulated with PDGF for 10 mins by immunoblot analysis
Summary of the method: (§3)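 Quiescent rat aortic VSMCs pretreated 30 min with vehicle or 5 μM compound, then stimulated with PDGF for 10 or 60 min. Total lysates immunoblotted for phospho-p38 and total p38. Three independent experiments.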

[18] = species on record: Rattus norvegicus; assay: Effect on p38 MAPK activation in PDGF-stimulated rat VSMC assessed as phosphorylation at 5 uM treated for 30 mins followed by stimulated with PDGF for 60 mins by immunoblot analysis; summary of the method: as §3
[19] = test system: VSMC; assay: Antiproliferative activity against PDGF-stimulated rat VSMC assessed as inhibition of DNA synthesis at 5 uM after 24 hrs by [3H]-thymidine incorporation assay in presence of p38 kinase inhibitor SB203580; type: functional
Summary of the method: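 Rat aortic VSMCs starved 48 h. Treated with compound (5 μM), p38 inhibitor SB203580 (10 μM) and PDGF-BB (20 ng/mL) as indicated. Pulse-labelled with methyl-3H-thymidine (2 μCi/mL) for the final 6 h of 24 h. TCA-precipitated material was dissolved in 0.4 M NaOH and counted. n = 3, Student's t-test.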

[20] = test system: VSMC; assay: Increase in HO-1 protein expression in rat VSMC at 5 uM after 16 hrs by immunoblot analysis; type: functional
Summary of the method: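 Rat aortic VSMCs treated 16 h with vehicle, compound (5 μM) or cobalt protoporphyrin (10 μM). Total lysates immunoblotted for HO-1 and actin. Three independent experiments.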

[21] = test system: VSMC; assay: Antiproliferative activity against PDGF-stimulated rat VSMC transfected with HO-1 siRNA assessed as growth arrest after 24 hrs by immunoblot analysis; type: functional; details: in the assay text read “by cell counting” for “by immunoblot analysis”
Summary of the method: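 Rat aortic VSMCs transfected with scrambled or HO-1-specific siRNA, then starved, treated with compound and stimulated with PDGF. Cells were counted after 24 h. HO-1 knockdown was checked by immunoblot. n = 3, Student's t-test.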

[22] = test system: VSMC; assay: Decrease in basal ROS level in PDGF-stimulated rat VSMC at 5 uM pretreated with compound for 30 mins measured after upto 23 hrs of post stimulation using H2DCF by flow cytometric analysis; type: functional
Summary of the method: (§4)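 Quiescent rat aortic VSMCs pretreated 30 min with 5 μM compound or vehicle, then stimulated with PDGF (20 ng/mL). At set times up to 23 h, total intracellular ROS measured by flow cytometry of oxidized H2DCF (H2DCFDA probe). n = 3, ANOVA.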

[23] = test system: VSMC; assay: Decrease in intracellular ROS level in PDGF-stimulated rat VSMC at 5 uM pretreated with compound for 30 mins measured after upto 23 hrs of post stimulation using H2DCF by flow cytometric analysis; type: functional, cell-based; summary of the method: as §4
[24] = test system: VSMC; assay: Accumulation of HIF-1alpha in PDGF-stimulated rat VSMC at 5 uM after 4 hrs by immunoblot analysis; type: functional
Summary of the method: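 Primary aortic smooth muscle cells from male Sprague-Dawley rats, made quiescent in serum-free DMEM for 24 h. Pretreated with compound or vehicle, then stimulated with PDGF. After 4 h, total cell lysates were immunoblotted for HIF-1α, with actin as loading control.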

[25] = test system: VSMC; assay: Induction of HO-1 protein expression in rat VSMC at 5 uM measured after 16 hrs in presence of 10 to 100 uM of HIF-1alpha inhibitor […] treated for 15 mins by immunoblot analysis; type: functional
Summary of the method: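 Rat aortic VSMCs pretreated 15 min with the HIF-1α inhibitor YC-1 at graded levels (up to 100 μM), then given 5 μM compound or vehicle for 16 h. HO-1 read by immunoblot.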

[26] = test system: VSMC; assay: Inhibition of PDGF-stimulated rat VSMC proliferation; type: functional
[27] = test system: VSMC; assay: Induction of HO-1 protein expression in Nrf2-deficient PDGF-stimulated rat VSMC; type: functional

Mitogen-activated protein kinase 1 and 3 (ERK2 and ERK1) (Rattus norvegicus), sequence (P21708 whole entry, looked up): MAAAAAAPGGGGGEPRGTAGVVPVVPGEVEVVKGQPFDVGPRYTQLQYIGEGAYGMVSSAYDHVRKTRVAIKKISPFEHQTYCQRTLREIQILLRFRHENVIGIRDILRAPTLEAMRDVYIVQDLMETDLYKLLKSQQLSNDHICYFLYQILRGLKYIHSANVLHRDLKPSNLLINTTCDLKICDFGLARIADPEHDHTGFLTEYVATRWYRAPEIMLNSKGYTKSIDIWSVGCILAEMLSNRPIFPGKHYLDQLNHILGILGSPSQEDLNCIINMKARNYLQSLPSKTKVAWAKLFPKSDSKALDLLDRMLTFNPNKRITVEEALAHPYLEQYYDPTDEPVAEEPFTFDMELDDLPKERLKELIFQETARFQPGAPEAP
Mitogen-activated protein kinase 1 and 3 (ERK2 and ERK1) (Rattus norvegicus), sequence (P63086 whole entry, looked up): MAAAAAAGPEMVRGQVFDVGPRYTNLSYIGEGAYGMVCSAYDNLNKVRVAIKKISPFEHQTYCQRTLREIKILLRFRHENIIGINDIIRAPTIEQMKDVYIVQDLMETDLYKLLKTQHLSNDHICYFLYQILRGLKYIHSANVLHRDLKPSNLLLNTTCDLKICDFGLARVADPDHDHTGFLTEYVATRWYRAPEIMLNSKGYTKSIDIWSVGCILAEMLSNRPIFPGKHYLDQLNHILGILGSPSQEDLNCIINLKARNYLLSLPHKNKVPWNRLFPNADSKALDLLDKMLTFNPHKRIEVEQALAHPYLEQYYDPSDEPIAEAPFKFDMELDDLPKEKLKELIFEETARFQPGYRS
Signal transducer and activator of transcription 3 (Rattus norvegicus), sequence (P52631 whole entry): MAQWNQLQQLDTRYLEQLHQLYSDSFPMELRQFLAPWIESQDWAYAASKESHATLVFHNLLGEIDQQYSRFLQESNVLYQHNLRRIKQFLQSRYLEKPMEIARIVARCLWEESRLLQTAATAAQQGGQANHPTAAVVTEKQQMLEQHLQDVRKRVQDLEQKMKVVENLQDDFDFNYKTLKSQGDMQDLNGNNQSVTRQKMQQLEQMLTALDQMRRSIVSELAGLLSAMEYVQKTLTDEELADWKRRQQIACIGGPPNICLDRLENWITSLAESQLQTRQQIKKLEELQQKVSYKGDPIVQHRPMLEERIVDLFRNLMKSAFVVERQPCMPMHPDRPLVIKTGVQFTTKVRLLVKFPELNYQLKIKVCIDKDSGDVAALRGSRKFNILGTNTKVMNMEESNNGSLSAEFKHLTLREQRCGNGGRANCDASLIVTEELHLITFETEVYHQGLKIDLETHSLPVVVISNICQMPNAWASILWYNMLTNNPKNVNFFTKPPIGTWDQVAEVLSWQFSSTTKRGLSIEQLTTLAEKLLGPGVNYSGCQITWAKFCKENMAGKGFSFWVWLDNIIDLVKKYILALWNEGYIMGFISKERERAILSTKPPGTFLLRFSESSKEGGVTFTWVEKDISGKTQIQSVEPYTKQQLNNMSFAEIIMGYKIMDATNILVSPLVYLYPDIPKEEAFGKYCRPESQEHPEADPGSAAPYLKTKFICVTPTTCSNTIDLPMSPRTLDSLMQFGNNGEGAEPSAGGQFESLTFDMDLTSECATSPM
Mitogen-activated protein kinase 8 (Rattus norvegicus), sequence (P49185 whole entry): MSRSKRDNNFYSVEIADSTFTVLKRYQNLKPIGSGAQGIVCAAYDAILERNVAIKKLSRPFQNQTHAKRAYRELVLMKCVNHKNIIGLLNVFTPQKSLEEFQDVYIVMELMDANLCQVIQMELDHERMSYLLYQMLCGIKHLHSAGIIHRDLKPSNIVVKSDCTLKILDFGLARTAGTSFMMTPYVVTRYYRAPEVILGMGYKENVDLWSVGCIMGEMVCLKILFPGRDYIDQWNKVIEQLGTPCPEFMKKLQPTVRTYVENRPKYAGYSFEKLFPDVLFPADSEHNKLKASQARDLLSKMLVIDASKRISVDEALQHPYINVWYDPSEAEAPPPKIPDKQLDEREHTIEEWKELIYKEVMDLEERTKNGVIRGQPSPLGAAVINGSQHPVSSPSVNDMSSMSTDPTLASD

Activity [9]: inactive
Activity [10]: inactive
Activity [12]: inactive
Activity [13]: inactive
Activity [15]: inactive
Activity [17]: Active
Activity [18]: Active
SMILES: O=C(/C=C/c1ccc(O)c(O)c1)OCCc1ccccc1 [CAFFEIC ACID PHENETHYL ESTER]
inhibition [1]: Dose-dependent effect
Activity [2]: Active
viability at 48 h [3]: 65%
Activity [4]: Toxic
Activity [5]: Toxic
Activity [6]: Active
inhibition [7]: Active
Activity [8]: Active
Activity [11]: inactive
Activity [14]: inactive
Activity [16]: inactive
inhibition [19]: inactive
Activity [20]: Active
growth inhibition (GI) [21]: inactive
Activity [22]: Active
Activity [23]: Active
Activity [24]: Active
Activity [25]: inactive
inhibition [26]: Dose-dependent effect
Activity [27]: Active
